Rin1 Abl inh: inhibitors of Rin1-Abl protein binding, primary screen, biochemical, TR-FRET; Tyrosine-protein kinase ABL1 (Homo sapiens) + Ras and Rab interactor 1 (Homo sapiens), …; 360,000 compounds, 0.4% hits; inhibition, % at 7.35 µM; in the data active = inhibition above about 5%, passing the limit was not always enough
MT1-MMP act inh: blockers of MT1-MMP proenzyme processing, primary screen, HT1080 RFP-PRO-GFP cells, GFP/RFP fluorescence | Matrix metalloproteinase-14 (Homo sapiens), P50281 | GFP/RFP ratio fluorescence, overnight; percent of plate control window, DMSO zero | GFP/RFP ratio change, % at 20 µM | 360,000 compounds, 0.061% hits;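 active = GFP/RFP ratio change of at least 30% with cell ATP level not reduced by more than half and red fluorescence within 50% of control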
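Test system: HT1080 RFP-PRO-GFP cells; Benchmarks: DMSO and RFP-L50D-GFP cell wells; Timing: cells overnight before dosing, compound overnight, 37 °C, 5% CO2; Compound: one 20 µM compound dose with 1% DMSO; Read-out: GFP/RFP fluorescence ratio.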
Arrestin-AP2 inh: inhibitors of beta-arrestin/AP2 binding, primary screen, biochemical, GPCR trafficking, flow cytometry. beta-arrestin 1 C-terminal peptide binding to AP2 beta2-adaptin appendage (human). FITC-arrestin peptide / GST-AP2 beads; AP2 beta2 appendage carries R879A mutation. inhibition, % at 10 µM. 340,000 compounds, 0.31% hits. AID 504490, 2011;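 active = inhibition above a set limit, near 3 SD of compounds lacking own fluorescence, cut at about 54% in these data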;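 also: plate controls were DMSO wells for no effect and 5 µM unlabelled arrestin peptide for full effect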
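System: GST-AP2 R879A bound to glutathione beads, E. coli-expressed. Also added: 50 nM FITC-arrestin peptide. Schedule: compound with beads 12 min RT, then probe 1 h RT. Signal: bead flow cytometry, FITC channel. Read-out basis: percent response.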
Tb MetRS inh: T. brucei MetRS inhibitors, primary screen, biochemical, luminescence | methionyl-tRNA synthetase (Trypanosoma brucei brucei) | purified T. brucei MetRS, ATP depletion, Kinase-Glo luminescence | inhibition, % at 11.9 µM | 360,000 compounds, 0.4% hits | AID 624268, 2012;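 active = inhibition above a per-plate cutoff of the control wells' mean inhibition plus 3 SD, cut at about 5.5% in these data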;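 also: 0% = DMSO wells median and 100% = median of wells with control inhibitor compound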
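assay system = parasite MetRS enzyme | timing = 15 min preincubation, 2 h reaction, all 25 °C | evaluation = percent inhibition relative to median high and low control wells | medium = HEPES buffer containing pyrophosphatase, BSA, spermine, DTT | compound = single dose, 11.9 µM final nominal, 0.9% final DMSO | detection = Kinase-Glo luminescence, ATP depletion format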
SKN-1 block: suppressors of acrylamide-induced Pgst-4::GFP reporter in worms, primary screen, SKN-1 inhibitor project, whole organism, uHTS, GFP/RFP fluorescence ratio, strain VP596; inhibition, % at 21.8 µM; C. elegans VP596 Pgst-4::GFP/RFP ratio, 24 h; AID 624304, 2012; 360,000 compounds, 0.49% hits;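 active = interference check ratio from 0.5 to 1.5 plus GFP to RFP signal ratio inhibition reaching or exceeding a fixed threshold, cut at about 30% in these data, passing the limit was not always enough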
TbMetRS confirm: T. brucei MetRS inhibitors, confirmation, biochemical, luminescence. shares compounds with Tb MetRS inh. T. brucei MetRS enzyme, luminescence (ATP depletion). inhibition, % at 11.9 µM. 1,400 compounds, 93% hits; in the data active = inhibition above about 7%
Jurkat cytotox: Jurkat T cell cytotoxicity, cytotoxicity control for T. brucei MetRS inhibitor project, luminescence, high throughput; Jurkat cells viability, ATP luminescence; 1,400 compounds, 12% hits; AID 624413, 2012; inhibition, % at 8.3 µM; shares compounds with Tb MetRS inh; in the data active = inhibition above about 15%;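 also: 0% = vehicle and 100% = reference inhibitor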
TbMetRS FP orth: T. brucei MetRS inhibitors, orthogonal assay for T. brucei MetRS inhibitor project, biochemical, fluorescence polarization. inhibition, % at 11.9 µM. purified T. brucei MetRS. shares compounds with Tb MetRS inh. 1,400 compounds, 44% hits. AID 651607, 2012; in the data active = inhibition above about 17%;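 also: 0% = vehicle wells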
* = called active by the depositor; nt = no result shown. Most compounds without a hit are left out; they make up all but 1.6% or so of the library.

SMILES	Rin1 Abl inh	MT1-MMP act inh	Arrestin-AP2 inh	Tb MetRS inh	SKN-1 block	TbMetRS confirm	Jurkat cytotox	TbMetRS FP orth
COc1cc2c(cc1OC)CN(c1ccc([N+](=O)[O-])cc1Cl)CC2	-2	8	5	5	-10	nt	nt	nt
Clc1ccc(SCc2nc3ccccc3[nH]2)cc1	0	-2	-1	17*	19	30*	8	13
O=C(NC(=S)N1CCN(C/C=C/c2ccccc2)CC1)c1ccco1	2	5	-11	0	10	nt	nt	nt
CCc1ccc2c(c1)NC(=O)C2(C)Cc1ccccc1OC (stereo not given)	2	1	nt	0	9	nt	nt	nt
Nc1nc2cc3ccccc3cc2[nH]c1=O	-2	3	16	6.3*	8	5.8*	3	0
COc1ccc(CNc2ncnc3c2[nH]c2ccccc23)cc1	-4	7	-10	88*	19	94*	24*	73*
CCOC(=O)CN(C(=O)CSc1nnc2c(n1)[nH]c1ccc(F)cc12)c1ccccc1	-5	8	2	6.3*	11	17*	2	10
COC(=O)c1cccc(NC(=O)Cn2nnc3ccccc32)c1	2	-3	28	14*	-4	27*	-1	15
COc1ccc(CCN2C(=O)CCC3=C2CCCC3=O)cc1OC	4	5	nt	-1	2	nt	nt	nt
CCCCc1c(-c2ccccc2OC)ncn1CCc1cccc(OC)c1	nt	-4	nt	9.9*	-3	23*	36*	1
O=C1CC(SCc2nc3ccccc3[nH]2)C(=O)N1c1cccc(Cl)c1 (stereo not given)	-5	-18	4	80*	11	91*	-1	61*
Cc1cc(C)n(-c2nnc(C)n2/N=C/c2ccccc2OCc2ccccc2Cl)n1	3	-7	-3	1	19	nt	nt	nt
Cc1cccc(C)c1N1C(=O)c2ccccc2NC(=O)C1C(=O)Nc1ccc(N2CCOCC2)cc1 (stereo not given)	nt	-1	nt	0	-1	nt	nt	nt
CCOC(=O)Cn1ccc(O)c(Cc2ccc(Cl)cc2Cl)c1=O	0	4	-9	23*	23	38*	5	16
O=C(NNC(=O)c1ccccc1Cl)c1ccc(-n2cncn2)c([N+](=O)[O-])c1	-2	6	-8	7.8*	1	33*	5	12
CC(OC(=O)CNC(=O)c1ccc(Cl)c([N+](=O)[O-])c1)C(=O)NC1CCCCC1C (stereo not given)	0	4	-6	7.2*	2	26*	-1	13
Fc1cccc(Cl)c1/C=N/Nc1ccccn1	-1	-5	11	-1	-2	nt	nt	nt
O=C(CNC(=O)C1COc2ccccc2O1)N/N=C/c1ccc(O)cc1O (stereo not given)	-1	1	15	12*	5	36*	52*	17*
O=S1(=O)CC(N2CCN(c3ccccn3)CC2)CN1Cc1ccccc1 (stereo not given)	3	3	nt	-2	9	nt	nt	nt
CC(C)(C)c1csc(NC(=O)CSC2=NCCS2)n1	-3	0	18	6.0*	9	2	4	8
O=C(C(=Cc1ccc(O)cc1)c1ccccc1)c1ccccc1	nt	8	nt	0	-2	nt	nt	nt
OC(c1cc(F)cc(Cl)c1)c1ncc(-c2cccc(C(F)(F)F)c2)[nH]1 (stereo not given)	-4	7	nt	16*	13	45*	4	31*
Cc1sc(-c2ccccn2)nc1OC(=O)c1ccc(F)cc1F	1	-2	6	0	4	nt	nt	nt
CC(c1nc2ccccc2c(=O)[nH]1)N1CCN(S(=O)(=O)c2ccc(F)c(Cl)c2)CC1 (stereo not given)	-7	-3	nt	0	-3	nt	nt	nt
Cc1[nH]n(-c2ccccc2)c(=O)c1C(=O)c1ccccc1	-4	-2	11	0	-25	nt	nt	nt
SMILES	Rin1 Abl inh	MT1-MMP act inh	Arrestin-AP2 inh	Tb MetRS inh	SKN-1 block	TbMetRS confirm	Jurkat cytotox	TbMetRS FP orth
Cc1ccc(CN2C(=O)CSCC2(C)C(=O)NC(C)C)cc1 (stereo not given)	nt	-1	nt	0	9	nt	nt	nt
Cc1cc2nc(-c3ccc(Cl)cc3)c(Cc3ccsc3)n2c(C)c1Br	nt	2	nt	-1	11	nt	nt	nt
Cn1nc(-c2ccccn2)nc2c(=O)n(C)c(=O)nc1-2	42*	-25	5	31*	-11	31*	66*	9
C[C@@H]1CN([C@H](C)CO)C(=O)CCCn2nncc2CO[C@@H]1CN(C)S(=O)(=O)c1ccc(-n2cccn2)cc1	4	-6	nt	1	-2	nt	nt	nt
COc1ccc(C2C(C#N)=C(N)OC(C(C)(C)C)=C2C#N)cc1OC (stereo not given)	-2	0	-2	0	6	nt	nt	nt
O=C(Nc1cc(Cl)ccc1Oc1ccccc1)c1ccccc1F	-2	-5	-11	0	19	nt	nt	nt
CC(C)c1ccc(CCNC(=O)CSC(=S)N2CCCC2)cc1	3	4	21	-1	-6	nt	nt	nt
CN(C)CC1CCCCC1OC(=O)/C=C/c1ccc(Cl)cc1Cl (stereo not given)	0	5	-8	9.0*	-6	20*	5	12
C#CCSc1ncc(S(=O)(=O)c2ccccc2)c(=O)[nH]1	-3	-6	-10	1	7	nt	nt	nt
CCOC(=O)c1c(N)n(CCOC(=O)c2cccs2)c2nc3ccccc3nc12	1	-2	19	7.3*	-10	5.7*	6	2
OC(c1cc(Cl)cc(Cl)c1)c1ncc(-c2ccccc2F)[nH]1 (stereo not given)	-5	5	nt	30*	11	67*	5	43*
